Drawing on BindingDB's records for doi:10.1021/jm010131q (National Center For Genetic Engineering and Biotechnology …, 2002), this text covers Ki and IC50 for 32 compounds.

The target in test [1] is Bifunctional dihydrofolate reductase-thymidylate synthase (Plasmodium falciparum (isolate K1 / Thailand), UniProt P13922). Nature of the test: Inhibition of the wild-type dihydrofolate reductase (DHFR). The essentials: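 Assay at 25 °C: 50 mM TES pH 7.0, 75 mM β-mercaptoethanol, 1 mg/mL BSA, 100 µM H2folate and 100 µM NADPH. NADPH oxidation followed at 340 nm. Ki derived from IC50 as Ki(1+[S]/Km), assuming competitive inhibition.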

The nature of test [2]: Antiplasmodial activity IC50 against Plasmodium falciparum K1CB1 DHFR double-mutant ([…]).

What is called Ki is the equilibrium dissociation constant of an inhibitor or competing ligand from its target. Lower therefore signals a stronger hold on the target. As usually defined, the IC50 is the concentration needed to halve the response being measured. Read a high IC50 as weaker potency.

Each structure is given as a SMILES string.

Chain of Bifunctional dihydrofolate reductase-thymidylate synthase (P13922 whole entry): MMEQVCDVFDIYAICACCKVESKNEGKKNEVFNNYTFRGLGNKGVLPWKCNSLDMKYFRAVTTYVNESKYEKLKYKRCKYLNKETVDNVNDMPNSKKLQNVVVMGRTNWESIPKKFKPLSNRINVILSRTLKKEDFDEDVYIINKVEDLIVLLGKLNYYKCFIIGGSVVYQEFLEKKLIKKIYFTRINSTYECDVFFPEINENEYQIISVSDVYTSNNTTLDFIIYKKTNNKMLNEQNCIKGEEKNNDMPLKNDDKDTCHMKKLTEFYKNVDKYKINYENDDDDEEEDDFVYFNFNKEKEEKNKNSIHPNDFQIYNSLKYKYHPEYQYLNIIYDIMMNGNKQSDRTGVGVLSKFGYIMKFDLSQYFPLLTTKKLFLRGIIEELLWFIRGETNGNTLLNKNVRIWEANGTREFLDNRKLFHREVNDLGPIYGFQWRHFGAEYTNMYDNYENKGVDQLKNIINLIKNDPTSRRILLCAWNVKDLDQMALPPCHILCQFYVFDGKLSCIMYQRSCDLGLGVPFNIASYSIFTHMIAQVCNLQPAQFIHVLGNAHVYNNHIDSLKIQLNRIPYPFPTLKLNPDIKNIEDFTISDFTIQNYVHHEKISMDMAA

The compound `Nc1ncc(-c2ccc(Cl)cc2)c(N)n1` [5-(4-chlorophenyl)pyrimidine-2,4-diamine] registered an inhibitory constant (Ki) in test [1] of 0.0024 µM. For the same compound, in test [2], it took 26.2 µM to reach half-maximal inhibition (IC50). In turn, `CCOc1c(Br)cc(-c2c(N)nc(N)nc2CC)cc1Br` [5-(3,5-Dibromo-4-ethoxy-phenyl)-6-ethyl-pyrimidine-2,4-diamine] returned an inhibition constant Ki in test [1] of 0.007 µM. The same compound gave an IC50 in test [2] of 17.4 µM. In test [1], `Cc1nc(N)nc(N)c1-c1ccc(Cl)cc1` yielded an inhibitory constant (Ki) of 0.002 µM. For the same compound, the IC50 in test [2] turned out to be 60.1 µM.

The compound `COc1cc(Cc2cnc(N)nc2N)cc(OC)c1OCc1ccccc1` [5-(4-Benzyloxy-3,5-dimethoxy-benzyl)-pyrimidine-2,4-diamine] yielded a Ki in test [1] of 0.0042 µM. The compound further came in with a 50% inhibitory concentration (IC50) in test [2] of 30.1 µM. On to `Nc1nc(N)c(-c2cccc(Cl)c2)c(CCCc2ccccc2)n1`, for which, in test [2], inhibition was half-maximal at 3 µM (IC50). In turn, `Cc1nc(N)nc(N)c1-c1ccccc1` gave an inhibition constant Ki in test [1] of 0.0109 µM. In test [2], this compound gave a 50% inhibitory concentration (IC50) of 30.8 µM. `COC(=O)CCCc1nc(N)nc(N)c1-c1ccccc1` [4-(2,6-Diamino-5-phenyl-pyrimidin-4-yl)-butyric acid methyl ester] showed an IC50 in test [2] of 31.3 µM. Turning to `Nc1ncc(-c2ccccc2)c(N)n1` [5-Phenyl-pyrimidine-2,4-diamine], inhibition in test [2] was half-maximal at 19.4 µM (IC50). For the compound `CCc1nc(N)nc(N)c1-c1ccccc1`, in test [2], the half-maximal inhibitory concentration (IC50) was 3.3 µM.

`Nc1ncc(-c2cccc(Cl)c2)c(N)n1` [5-(3-Chloro-phenyl)-pyrimidine-2,4-diamine] had a Ki in test [1] of 0.0063 µM. In addition, the IC50 in test [2] worked out at 8.8 µM. Compound `COc1ccc(CCCc2nc(N)nc(N)c2-c2cccc(Cl)c2)cc1` [5-(3-Chloro-phenyl)-6-[3-(4-methoxy-phenyl)-propyl]-pyrimidine-2,4-diamine] showed an IC50 in test [2] of 2.7 µM.

`COC(=O)CCCc1nc(N)nc(N)c1-c1cccc(Cl)c1` [4-[2,6-Diamino-5-(3-chloro-phenyl)-pyrimidin-4-yl]-butyric acid methyl ester] showed an IC50 in test [2] of 36.3 µM.

Consider `COC(=O)CCCc1nc(N)nc(N)c1-c1ccc(Cl)cc1`, for which the IC50 in test [2] stood at 22.3 µM. On to `Nc1ncc(Cc2ccc(OCCCOc3cc(Cl)c(Cl)cc3Cl)cc2)c(N)n1` [5-{4-[3-(2,4,5-Trichloro-phenoxy)-propoxy]-benzyl}-pyrimidine-2,4-diamine], for which the inhibition constant (Ki) in test [1] came out at 0.0009 µM. In test [2], this compound had an IC50 of 3.5 µM. `CCc1nc(N)nc(N)c1-c1ccc(OCc2ccc(Cl)cc2Cl)c(OC)c1` [5-[4-(2,4-Dichloro-benzyloxy)-3-methoxy-phenyl]-6-ethyl-pyrimidine-2,4-diamine] yielded a Ki in test [1] of 0.001 µM. Moreover, the half-maximal inhibitory concentration (IC50) in test [2] is > 50 µM.

For the compound `CCc1nc(N)nc(N)c1-c1ccc(Cl)c(Cl)c1`, the IC50 in test [2] stood at 17.4 µM. In test [1], `COc1cc(COc2cc(Cc3cnc(N)nc3N)ccc2OCc2ccccc2)cc(OC)c1OC` [5-[4-Benzyloxy-3-(3,4,5-trimethoxy-benzyloxy)-benzyl]-pyrimidine-2,4-diamine] came in with a Ki of 0.0121 µM. The half-maximal inhibitory concentration (IC50) in test [2] turned out to be 17.5 µM. As for `Nc1nc(N)c(-c2ccccc2)c(CCCc2ccccc2)n1`, the IC50 in test [2] was 2.3 µM. In the case of `CCc1nc(N)nc(N)c1-c1ccc(OC)cc1`, the affinity in test [1] corresponds to a Ki of 0.0009 µM. Further, the concentration for half-maximal inhibition (IC50) in test [2] is > 25 µM. `CCc1nc(N)nc(N)c1-c1ccc2c(c1)OCO2` [5-Benzo[1,3]dioxol-5-yl-6-ethyl-pyrimidine-2,4-diamine]: in test [2], 21.5 µM corresponded to half-maximal inhibition (IC50). `COc1cc(Cc2cnc(N)nc2N)ccc1OCc1cc(OC)c(OC)c(OC)c1` [5-[3-Methoxy-4-(3,4,5-trimethoxy-benzyloxy)-benzyl]-pyrimidine-2,4-diamine]: the Ki in test [1] was found to be 0.0006 µM. The compound also displayed a 50% inhibitory concentration (IC50) in test [2] of 27.8 µM.

In test [2], `Cc1nc(N)nc(N)c1-c1cccc(Cl)c1` [5-(3-chlorophenyl)-6-methylpyrimidine-2,4-diamine] registered an IC50 of 4.8 µM. Still for that read-out and setting: under `CCCCCCc1nc(N)nc(N)c1-c1ccccc1` [6-hexyl-5-phenylpyrimidine-2,4-diamine] stands 1.3 µM. In test [1], `COc1cc(Cc2cnc(N)nc2N)ccc1OCCCc1ccccc1` [5-[3-Methoxy-4-(3-phenyl-propoxy)-benzyl]-pyrimidine-2,4-diamine] had an inhibition constant Ki of 0.0018 µM. Further, the IC50 in test [2] was determined as 11.7 µM. Turning to `CCc1nc(N)nc(N)c1-c1cccc(Cl)c1` [5-(3-chlorophenyl)-6-ethylpyrimidine-2,4-diamine], in test [2], it took 1.3 µM to reach half-maximal inhibition (IC50). Compound `CCc1nc(N)nc(N)c1-c1ccc(Br)cc1` [5-(4-bromophenyl)-6-ethylpyrimidine-2,4-diamine] showed a Ki in test [1] of 0.0003 µM. This compound showed a concentration for half-maximal inhibition (IC50) in test [2] of 25 µM. For `CCc1nc(N)nc(N)c1-c1ccc(C(C)(C)C)cc1` [5-(4-tert-butylphenyl)-6-ethylpyrimidine-2,4-diamine], in that order: 0.0006 µM and 3.9 µM. As to `CCc1nc(N)nc(N)c1-c1ccc(-c2ccccc2)cc1` [5-Biphenyl-4-yl-6-ethyl-pyrimidine-2,4-diamine], in test [1], the affinity, expressed as Ki, was 0.188 µM. In test [2], this compound had a 50% inhibitory concentration (IC50) of 4.4 µM. Turning to `Nc1nc(N)c(-c2ccc(Cl)cc2)c(CCCc2ccccc2)n1` [5-(4-Chloro-phenyl)-6-(3-phenyl-propyl)-pyrimidine-2,4-diamine], the IC50 in test [2] amounted to 10.6 µM.

The compound `CCc1nc(N)nc(N)c1-c1ccc(Cl)cc1Cl` [5-(2,4-Dichloro-phenyl)-6-ethyl-pyrimidine-2,4-diamine] returned an inhibition constant Ki in test [1] of 0.0126 µM. The compound also displayed a half-maximal inhibitory concentration (IC50) in test [2] of 22.5 µM.

For `CCc1nc(N)nc(N)c1-c1ccc(C)cc1` [6-ethyl-5-(4-methylphenyl)pyrimidine-2,4-diamine], the IC50 in test [2] turned out to be 12.7 µM. `Nc1nc(N)c(-c2cccc(Cl)c2)c(CCOCCCOc2ccccc2)n1` [5-(3-chlorophenyl)-6-[2-(3-phenoxypropoxy)ethyl]pyrimidine-2,4-diamine] gave a half-inhibitory concentration (IC50) in test [2] of 3.3 µM.
